Screening results from PubChem BioAssay.
Mdm2-MdmX inh = inhibitors of human Mdm2-MdmX association, primary screen, cell-based, luminescence, split luciferase, SaOS-2, uHTS. SaOS-2 split-luciferase Mdm2/MdmX complementation. Protein Mdm4 (Homo sapiens) + E3 ubiquitin-protein ligase Mdm2 (Homo sapiens), …. hit rate 3% among 330,000. inhibition, % at 8 µM;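 active means inhibition of at least 50% at 8 µM in the primary screen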
Target sequence (O15151 whole entry, looked up): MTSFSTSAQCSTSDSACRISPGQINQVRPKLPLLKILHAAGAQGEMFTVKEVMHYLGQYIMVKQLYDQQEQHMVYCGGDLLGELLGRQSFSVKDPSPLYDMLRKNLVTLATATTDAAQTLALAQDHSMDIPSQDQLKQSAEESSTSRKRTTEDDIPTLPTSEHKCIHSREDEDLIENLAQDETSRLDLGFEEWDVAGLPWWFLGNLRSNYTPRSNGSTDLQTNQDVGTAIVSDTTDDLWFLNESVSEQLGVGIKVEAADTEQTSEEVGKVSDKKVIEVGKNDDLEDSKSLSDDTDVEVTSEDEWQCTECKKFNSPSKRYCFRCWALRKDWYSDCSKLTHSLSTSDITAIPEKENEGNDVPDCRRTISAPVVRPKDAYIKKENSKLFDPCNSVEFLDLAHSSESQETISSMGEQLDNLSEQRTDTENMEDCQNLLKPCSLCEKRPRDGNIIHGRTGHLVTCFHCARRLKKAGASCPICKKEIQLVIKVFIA
Target sequence (Q00987 whole entry, looked up): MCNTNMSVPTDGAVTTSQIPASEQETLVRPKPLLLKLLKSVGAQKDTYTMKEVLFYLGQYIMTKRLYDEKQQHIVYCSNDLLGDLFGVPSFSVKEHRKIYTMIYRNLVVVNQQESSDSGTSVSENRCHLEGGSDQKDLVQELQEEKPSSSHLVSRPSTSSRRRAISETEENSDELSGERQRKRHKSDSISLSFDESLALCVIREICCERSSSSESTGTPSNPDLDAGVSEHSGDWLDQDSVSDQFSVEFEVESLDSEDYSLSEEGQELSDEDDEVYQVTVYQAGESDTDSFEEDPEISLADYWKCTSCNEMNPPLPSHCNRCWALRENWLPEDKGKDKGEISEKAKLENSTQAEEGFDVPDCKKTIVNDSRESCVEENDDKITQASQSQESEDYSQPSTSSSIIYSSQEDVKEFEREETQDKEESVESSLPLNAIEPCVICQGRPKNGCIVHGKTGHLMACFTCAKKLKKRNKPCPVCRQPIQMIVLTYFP
CSC inhib = cancer stem cell viability inhibitors, primary screen, luminescence; cancer stem cell-like cells viability; inhibition, % at 7.5 µM; hit rate 1.1% among 300,000; in the data active means inhibition above about 75%; inconclusive means no clear call, values can overlap the other calls; tested in HMLE shEcad cells
Beta cell apopt = inhibitors of cytokine-induced beta cell apoptosis, primary screen, luminescence. INS-1E cytokine-induced death, ATP luminescence, 48 h; percent of positive-control rescue, neutral wells zero. protection from apoptosis, % (test concentration not listed). hit rate 0.8% among 300,000. AID 435005, 2010;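 active means Every replicate reaches about 75%, or at least half do and their mean reaches it too, limit read from the data; inconclusive means At least half of replicates reach the limit but their mean does not; inactive means Under half of replicates reach the limit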;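 further: 0% = cytokine-treated negative control wells and 100% = positive control rescue; higher means more ATP so stronger rescue from cytokine killing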
Calb FLC = C. albicans growth inhibition with fluconazole, primary screen, CaCi-2 strain, Alamar Blue fluorescence; C. albicans CaCi-2 (fluconazole-resistant clinical isolate) + fluconazole, 48 h; growth inhibition, % (test concentration not listed); hit rate 0.57% among 300,000; AID 1979, 2009;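 active means growth inhibition above about 58% in most replicates, limit read from the data, passing the limit was not always enough; inconclusive means exactly half the replicates above a set limit; inactive means most replicates below a set limit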;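 further: all wells also contain fluconazole at 8 µg/ml as a sub-toxic cotreatment; 0% = median of DMSO wells and 100% = median of geldanamycin control wells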
SKKanGAS inh = S. pyogenes SKKanGAS growth inhibitors in kanamycin, primary screen, streptokinase expression inhibitor project, SKKanGAS strain, BacTiter-Glo luminescence | 6 h | inhibition, % at 7.5 µM | hit rate 1.3% among 300,000;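 active means mean replicate score, as percent of positive control median, at least 50; inconclusive means mean below 50 but one replicate at or above 50; inactive means mean and every replicate below 50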;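 further: strain carries kanamycin resistance gene driven by streptokinase promoter and grows in 40 µg/ml kanamycin; loss of luminescence reflects streptokinase promoter inhibition or plain growth inhibition; 0% = median of DMSO wells and 100% = positive control at its reference dose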
T cruzi inh = inhibitors of intracellular T. cruzi growth, primary screen, luminescence, NIH3T3 host cells | inhibition, % (concentration not given with the values) | T. cruzi beta-gal in NIH3T3, 90 h | AID 1885, 2009 | hit rate 1.4% among 300,000;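 active means mean inhibition across valid replicates above about 55%, limit read from the data; inconclusive means mean below that limit but half or more replicates reach it; inactive means mean below it, under half of replicates reach it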;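 further: signal also drops with host cell toxicity which is not excluded here; 0% = plate median of DMSO wells and 100% = zero luminescence signal; higher percent means less beta-gal luminescence so fewer parasites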
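System – NIH/3T3 host cells with β-galactosidase reporter T. cruzi · Doses – single 50 nL compound addition per well in DMSO · Reagent – 5000 T. cruzi trypomastigotes/well · Medium – Low-serum DMEM with 2% FBS · Timing – ≥90 h infection period, 3 h prior cell attachment · Evaluation – parasite load inhibition, % · Technique – GalScreen luminescence, 60 min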
Starred values were filed as active, the others as inactive; ? = inconclusive; · = no result given. Sampled rows, rich in hits. Any-hit rate of the full collection: about 5.7%.

SMILES	Mdm2-MdmX inh	CSC inhib	Beta cell apopt	Calb FLC	SKKanGAS inh	T cruzi inh
CCNC(=O)N1CCCC(C(=O)c2ccc(C(F)(F)F)cc2)C1 (stereo not given)	10.0	3.7	·	0.9	-0.4	-5.5
O=C(CCN1CCN(S(=O)(=O)c2cccc([N+](=O)[O-])c2)CC1)Nc1ccccc1F	-6.0	3.6	-4.3	51.7	16.9	17.4
CCc1cc(=O)[nH]c(-n2[nH]c(-c3ccccc3)cc2=O)n1	-6.1	·	-3.4	0.2	21.5	-12.2
COc1ccc(OC)c(N/C(=N/c2nc(C)cc(C)n2)NC(C)=O)c1	-3.5	-2.9	-1.4	-13.5	-10.6	-6.8
CC(=O)Nc1sc(NC(=O)c2ccc([N+](=O)[O-])cc2)nc1-c1cccs1	21.5	-1.6	2.8	1.1	55.8*	33.2
CCCCn1c(N)c(N(CC)C(=O)CSc2nnnn2-c2cc(C)ccc2C)c(=O)[nH]c1=O	10.8	12.4	-0.8	-12.2	3.3	-3.2
CCOC(=O)c1c(-c2ccccc2)csc1NC(=O)c1nn(CC)cc1Br	29.0	80.2*	16.0	2.1	32.2	63.2*
CN(C)CCCN(Cc1cc2cc3c(cc2[nH]c1=O)OCO3)C(=S)Nc1ccccc1	6.0	-6.4	-8.8	-16.0	-0.9	19.3
COc1ccccc1-c1sc2cc3c(cc2c1C#Cc1cncn1C)OCO3	19.6	138.0*	7.8	·	·	·
Cc1cccc(C(=O)NC(=S)NNC(=O)c2ccc(Cl)cc2)c1	·	36.7	3.3	-2.7	105.4*	21.4
Cc1cccc(Nc2nc(N)nc(CN3CCN(c4ccc(F)cc4)CC3)n2)c1	33.7	0.8	-4.4	25.9	64.8*	-8.2
c1ccc(C2C/C(=N\N3CCOCC3)c3ccccc3O2)cc1 (stereo not given)	21.3	-5.4	-13.6	-1.8	6.4	21.3
CCOC(=O)c1sc(SCc2ccccc2)c2c1CC(C)(C)CC2=O	16.3	46.0	7.3	-18.0	1.1	36.5
CCOc1ccc(S(=O)(=O)N2CCN=C2c2ccccc2)cc1	46.2	117.4*	4.7	-6.6	18.8	-6.9
O=C(Cn1ccnc1)c1ccc(Cl)cc1	22.3	1.1	0.2	0.3	-1.3	59.0*
Cc1ccc(SC(=O)c2c(C)noc2-c2cc(C)on2)cc1	12.2	81.1*	-32.7	-7.3	6.4	-2.5
Cc1[nH]n(-c2ccccc2)c(=O)c1C=Nc1cnc2ccccc2c1	6.6	-6.5	0.0	-1.5	-0.9	-8.2
COc1cc2c(cc1OC)C(CSc1ccccc1C(=O)O)=NC(C)(C)C2	22.4	-12.1	0.8	11.8	0.1	-8.3
Cn1cccc1C(=O)OCC(=O)NC(=O)c1ccc(Cl)cc1	-14.6	-2.9	-10.4	·	·	·
CN(CC(=O)Nc1ccc(F)c(F)c1F)C(=O)C1=NN(c2ccccc2)C(=O)CC1	-3.2	·	-4.2	·	·	·
CC(=O)N(Cc1cc2ccccc2[nH]c1=O)c1ccc(C)cc1	9.4	0.4	-0.5	0.3	-18.4	-18.6
O=C(CCc1nnc(CCCCc2ccccc2)o1)NCCc1cccnc1	-29.6	-22.4	0.0	9.1	-1.3	60.4*
CCCCCNc1nc(-c2ccccc2)nc(-n2ccnc2)n1	26.8	-2.9	4.9	19.8	-4.3	61.9*
CCN(CC)c1nc(NN)nc(Nc2ccc(C)c(Cl)c2)n1	17.2	33.0	29.8	3.1	104.5*	42.9
CC(C)c1ccc(-n2nnnc2SCC(=O)NC2CC2)cc1	34.0	·	-10.9	·	·	·
SMILES	Mdm2-MdmX inh	CSC inhib	Beta cell apopt	Calb FLC	SKKanGAS inh	T cruzi inh
COc1cc2c(C(=O)N3CCN(c4ccccc4C)CC3)c(C)oc2cc1Br	12.0	20.1	-1.3	7.7	51.3*	30.2
Cc1cc(C)c(OCCCCN2CCNCC2)c(C)c1	-24.9	82.1*	0.7	17.0	2.8	9.8
O=C1C=C(c2cccc(CO)c2)C[C@@H](c2ccc3c(c2)OCO3)C1	16.6	1.9	-4.0	·	·	·
O=C(N/N=C/c1cc(Br)ccc1OC(=O)c1ccc(Br)cc1)c1ccncc1	42.6	·	91.9*	?	42.0	-6.0
COc1cccc(CNc2ccc3c(c2)CCC3)c1	22.5	5.6	5.7	-21.2	-0.2	60.2*
Cc1nn(Cc2ccccc2)c(C)c1C(=O)OCC(=O)c1cc(C)n(CC(F)(F)F)c1C	28.6	77.6*	8.7	-12.8	1.1	34.5
O=C(C(Cc1ccccc1)n1cccc1)N1CCN(c2ccccc2)CC1 (stereo not given)	-34.6	-11.7	-0.9	1.2	1.3	13.1
COC(=O)C1CCN(CC(=O)Nc2cc(Cl)ccc2OC)CC1	33.3	·	1.5	-15.3	-14.3	54.8*
COc1ccc(S(=O)(=O)Nc2ccc3c(c2)C(=O)N([C@H](C)CO)C[C@H](C)[C@@H](CN(C)C(=O)NC2CCCCC2)O3)cc1	19.8	-5.5	-2.4	·	·	·
Cc1cccc(/C=N/n2c(C3CCCCC3)n[nH]c2=S)c1	7.4	·	·	23.1	12.4	-9.3
CC(C)c1ccc2oc(-c3cc(N)ccc3O)nc2c1	35.3	15.0	14.5	?	-3.2	59.6*
O=C(NCC(c1ccco1)N1CCCC1)c1ccccc1Sc1ccc(C(F)(F)F)cc1[N+](=O)[O-] (stereo not given)	40.2	-2.5	0.1	-7.6	-1.9	55.8*
COc1cc(/C=C2/SC(=S)N(Cc3ccccc3)C2=O)ccc1OCC(=O)O	31.1	20.1	-5.5	4.2	20.4	-2.2
O=C(Nc1nc(-c2ccccc2)c(-c2ccccc2)o1)c1ccc(F)cc1	26.0	8.7	43.1	-0.6	100.6*	39.0
COC(=O)C1=C(C(=O)OC)[C@]2([C@H]3CCCCN[C@@H](Cc4ccccc4)C(=O)N3Cc3ccccc3)C=C[C@H]1O2	46.9	·	26.0	·	·	·
COc1ccc(C2CC(c3ccc4ccccc4c3OC(C)=O)=NN2C(C)=O)cc1 (stereo not given)	-50.8	29.8	95.6*	4.6	34.4	1.3
COc1ccc(OC)c(CN2CCN(C(=O)CCNC(=O)c3ccc(Br)cc3)CC2)c1	-8.3	-6.5	-6.1	-3.1	-3.9	60.3*
COC(=O)[C@@]12CCCN1[C@H](c1ccc(-c3cccc(Cl)c3)c(OC)c1)[C@H]1C(=O)N(C)C(=O)[C@H]12	25.9	-2.2	3.0	7.7	65.7*	-1.5
